Results pooled from the literature.
Lines come from different studies, so protocols differ.
Effect on: metabolic stability

C/C=C/C[C@H](C)[C@@H](OC)[C@@H](C)[C@H](O)C[C@H]1OC(=O)C=C[C@H]1CC — half-life (mouse; liver microsomes): < 15 min
C=CC(=O)Nc1cc(F)c(N2CCC[C@@H](Nc3ncc(Cl)c(-c4c[nH]c5ccccc45)n3)C2)cc1C — half-life (mouse; liver microsomes): 3.9 min
O=C1CCN(C(=O)Nc2ccc(F)c(C(F)F)c2)[C@@H]2CCCC[C@H]12 — half-life (mouse; liver microsomes): > 32 min
Cc1ccc(S(=O)(=O)Nc2cccc(-c3nnn[nH]3)c2)cc1C(F)(F)F — half-life (mouse; liver microsomes): 38 min
CC1=C(C(=O)OC(C)(C)C)C(=O)/C(=C\c2cc(C)n(-c3ccccc3C(F)(F)F)c2C)N1 — half-life (mouse; liver microsomes; 1 µM): 20 min
N=c1c2c(-c3ccccc3)c(-c3ccccc3)n(CCc3ccccc3)c2ncn1[C@H]1CC[C@H](O)CC1 — half-life (male CD-1 mouse; liver microsomes; 1 µM; pH 7.4): > 120 min
Cc1cc(S(=O)(=O)Nc2cccc(-c3nnn[nH]3)c2)ccc1C(F)(F)F — half-life (mouse; liver microsomes): 133 min
O=C(CC1Cc2ccccc2C1)N[C@H](CN1CCCC1)[C@H](O)c1ccc2c(c1)OCCO2 — half-life (mouse; liver microsomes): 2.5 min
O=C(Nc1ccc(Cl)c(Cl)c1)c1ccc(N2CCNCC2)c([N+](=O)[O-])c1 — half-life (CD-1 mouse; liver microsomes; 1 µM; pH 7.4): > 110 min
NC[C@@H]1O[C@H](O[C@H]2[C@@H](O)[C@H](O[C@@H]3[C@@H](O)[C@H](N)C[C@H](N)[C@H]3O[C@H]3O[C@H](CO)[C@@H](O)[C@H](O)[C@H]3N)O[C@@H]2CO)[C@H](N)[C@@H](O)[C@@H]1O — half-life (mouse; liver microsomes; 25 µM; pH 7.4): 143 min
CCOC(=O)C1=C(C)N/C(=C/c2cc(C)n(-c3ccc(OC)cc3)c2C)C1=O — half-life (mouse; liver microsomes; 1 µM): 32 min
Cc1ccc(S(=O)(=O)Nc2cccc(-c3nnn[nH]3)c2)cc1C — half-life (mouse; liver microsomes): 50 min
CCOC(=O)NS(=O)(=O)c1sc(CC(C)C)cc1-c1ccc2c(c1)CN(C(C)=O)C2 — half-life (mouse; liver microsomes; 1 µM; pH 7.4): 21 min
CCOC(=O)C1=C(C)N/C(=C/c2cc(C)n(-c3ccc(N4CCOCC4)cc3)c2C)C1=O — half-life (mouse; liver microsomes; 1 µM): 57 min
CNC(=O)[C@H](Cc1c[nH]cn1)NC(=O)CN(CC(=O)O)Cc1ccccc1 — half-life (male mouse; liver microsomes; 1 µM; pH 7.4): > 40 min
CCOC(=O)C1=C(C)N/C(=C/c2cc(C)n(-c3ccc(Br)cc3)c2C)C1=O — half-life (mouse; liver microsomes; 1 µM): 28 min
CC(C)(C)C[C@@H]1N[C@@H](C(=O)N[C@H]2C[C@](C)(O)C2)[C@H](c2cccc(Cl)c2F)[C@]12C(=O)Nc1cc(Cl)ccc12 — half-life (mouse; liver microsomes): > 60 min
O=C(Nc1ccc(CN2CCOCC2)c(C(F)(F)F)c1)c1ccc(C#Cc2cccc3cnccc23)cn1 — half-life (mouse; liver microsomes): 13.4 min
CCOC(=O)C1=C(C)N/C(=C/c2cc(C)n(-c3ccc(CN(C)C)cc3)c2C)C1=O — half-life (mouse; liver microsomes; 1 µM): 56 min
CN1CCN(Cc2cc(CNC3(c4ccccc4F)CCCC3)ccc2O)CC1 — half-life (mouse; liver microsomes; 4.6 µM; pH 7.5): 12 min
CNC(=O)c1ccccc1Nc1cc(Nc2cc(C)c(C3CCN(CCCCCCNC(=O)COc4cccc5c4C(=O)N(C4CCC(=O)NC4=O)C5=O)CC3)cc2OC(C)C)ncc1C(F)(F)F (stereo not drawn) — half-life (mouse; liver microsomes): 27 min
CC(C)NCC(O)COc1cccc2ccccc12 (stereo not drawn) — half-life (mouse; liver microsomes; 1 µM): 11.5 min
CCOC(=O)C1=C(C)N/C(=C/c2ccn(-c3ccc(C(F)(F)F)cc3)c2)C1=O — half-life (mouse; liver microsomes; 1 µM): 12 min
Cc1cccc(C(=O)Nc2nc(-c3ccccn3)cs2)c1 — half-life (CD-1 mouse; liver microsomes; 39.6 µM; pH 7.4): 6 min
Cc1ccc(-c2cnc(N3CCC(C(N)=O)CC3)s2)cc1 — half-life (mouse; liver microsomes; 1 µM): < 10 min
COc1cc2[nH]c(C#N)cc2c(C)c1CN1CCC(Nc2ncnc3sc(CC(F)(F)F)cc23)CC1 — half-life (CD-1 mouse; liver microsomes; 1 µM; pH 7.4): > 30 min
CCCN(C)Cc1cc(-c2[nH]c3cccc(F)c3c(=O)c2C)ccc1Cc1ccc(OC(F)(F)F)cc1 — half-life (mouse; liver microsomes): 3.47 min
N=C(N)NCc1ccc(NC(=O)C23CCC(C(=O)Nc4ccc(C5=CCN(C(=N)N)CC5)cc4)(CC2)CC3)cc1 — half-life (CD-1 mouse; liver microsomes; 1 µM): > 60 min
Cc1ccc(-n2sc3ccccc3c2=O)cc1 — half-life (mouse; liver microsomes): < 60 min
CCCCOC(=O)NS(=O)(=O)c1sc(CC(C)C)cc1-c1cccc2c1CN(C(C)=O)C2 — half-life (mouse; liver microsomes; 1 µM; pH 7.4): 6.9 min
CNC(=O)[C@H](Cc1c[nH]cn1)NC(=O)CN(CCCc1ccccc1)CC(=O)OC — half-life (male mouse; liver microsomes; 1 µM; pH 7.4): 26 min
COc1cccc(OC)c1CNC(=O)c1cc(C2NC(=O)NC(C)=C2C(=O)Nc2ccc3[nH]ncc3c2)ccc1F (stereo not drawn) — half-life (CD-1 mouse; liver microsomes; 1 µM; pH 7.4): < 4 min
CCOC(=O)C1=C(C)N/C(=C/c2cc(C)n(-c3ccc(S(=O)(=O)C(F)(F)F)cc3)c2C)C1=O — half-life (mouse; liver microsomes; 1 µM): 30 min
CCOC(=O)NS(=O)(=O)c1sc(CC(C)C)cc1-c1ccc2c(c1)CN(C)C(=O)C2 — half-life (mouse; liver microsomes; 1 µM; pH 7.4): 23 min
C=CC(=O)Nc1ccc(N2CCC[C@@H](Nc3ncc(Cl)c(-c4c[nH]c5ccccc45)n3)C2)c(F)c1 — half-life (mouse; liver microsomes): 7.6 min
CC[C@@H]1C=CC(=O)O[C@@H]1C[C@@H](O)[C@H](C)[C@H](OC)[C@@H](C)Cc1ccc(F)cc1 — half-life (mouse; liver microsomes): < 2.3 min
O=c1ccc2ccc(O)cc2o1 — half-life (mouse; liver S9; 2 µM; pH 7.4): 4.71 min
CCOC(=O)C1=C(C)N/C(=C/c2cc(C)n(-c3ccc(N(C)C)cc3)c2C)C1=O — half-life (mouse; liver microsomes; 1 µM): 31 min
O=C(Nc1ccc2sc(-c3ccc(F)c(F)c3)nc2c1)N1CC[C@H](F)C1 — half-life (mouse; liver microsomes; 1.5 µM): ≥ 60 min
